Results from ChEMBL document CHEMBL3856284, “Discovery, design and synthesis of 6H-anthra[1,9-cd]isoxazol-6-one scaffold as G9a inhibitor through a combination of shape-based virtual screening and structure-based molecular modification” (Bioorg Med Chem, 2016).
Active and inactive are the calls of the source. No cut-off for these calls is given here.

Experiments:
MCF7 [1] = assay: Induction of phenotypic changes in human MCF7 cells assessed as distortion at 4 uM after 24 hrs by inverted light microscopic method; assay type: functional, cell-based
Procedure, shortened: (§1)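 MCF-7 cells were incubated 24 h with 2, 4 or 8 µM compound, with an untreated group as control. Cell morphology (distortion, blebbing, shrinkage, rounding, necrosis) was examined under an inverted light microscope at ×200.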

MCF7 [2] = assay: Induction of phenotypic changes in human MCF7 cells assessed as membrane blebbing at 4 uM after 24 hrs by inverted light microscopic method; assay type: functional, cell-based; procedure, shortened: as §1
MCF7 [3] = assay: Induction of phenotypic changes in human MCF7 cells assessed as shrinkage at 4 uM after 24 hrs by inverted light microscopic method; assay type: functional, cell-based; procedure, shortened: as §1
MCF7 [4] = assay: Induction of apoptosis in human MCF7 cells assessed as late apoptotic cells at 2 uM after 48 hrs by annexin V staining-based flow cytometric analysis (reference value: 11%); assay type: functional
MCF7 [5] = assay: Induction of apoptosis in human MCF7 cells assessed as viable cells at 2 uM after 48 hrs by annexin V staining-based flow cytometric analysis (reference value: 82.85%); assay type: functional; details: MCF7, 48 h, read-out: Activity
MCF7 [6] = assay: Induction of apoptosis in human MCF7 cells assessed as early apoptotic cells at 4 uM after 48 hrs by annexin V staining-based flow cytometric analysis (reference value: 0.5%); assay type: functional
MCF7 [7] = assay: Induction of apoptosis in human MCF7 cells assessed as late apoptotic cells at 4 uM after 48 hrs by annexin V staining-based flow cytometric analysis (reference value: 11%); assay type: functional
MCF7 [8] = assay: Induction of apoptosis in human MCF7 cells assessed as necrotic cells at 4 uM after 48 hrs by annexin V staining-based flow cytometric analysis (reference value: 5.65%); assay type: functional
MCF7 [9] = assay: Induction of apoptosis in human MCF7 cells assessed as late apoptotic cells at 8 uM after 48 hrs by annexin V staining-based flow cytometric analysis (reference value: 11%); assay type: functional
MCF7 [10] = assay: Induction of apoptosis in human MCF7 cells assessed as viable cells at 8 uM after 48 hrs by annexin V staining-based flow cytometric analysis (reference value: 82.85%); assay type: functional; details: MCF7, 48 h, read-out: Activity
Mus musculus [11] = assay: AUC in mouse at 10 mg/kg, po after 5 mins to 24 hrs by LC-MS/MS analysis; details: in vivo
Mus musculus [12] = assay: AUC in mouse at 10 mg/kg, iv after 2 mins to 24 hrs by LC-MS/MS analysis; details: in vivo
Mus musculus [13] = assay: Tmax in mouse at 10 mg/kg, po after 5 mins to 24 hrs by LC-MS/MS analysis; details: in vivo
Mus musculus [14] = assay: Cmax in mouse at 10 mg/kg, iv after 2 mins to 24 hrs by LC-MS/MS analysis; details: in vivo
Mus musculus [15] = assay: Clearance in mouse at 10 mg/kg, po after 5 mins to 24 hrs by LC-MS/MS analysis; details: in vivo
Mus musculus [16] = assay: Half life in mouse at 10 mg/kg, iv after 2 mins to 24 hrs by LC-MS/MS analysis; details: in vivo

`O=C1c2ccccc2-c2onc3c(N4CCCCC4)cc(NCCN4CCCC4)c1c23` was tested, and the Activity (MCF7 [1]) was “Active”, the Activity (MCF7 [2]) was “Active” and the Activity (MCF7 [3]) was “Active”. It also gave an Activity (MCF7 [4]) of 18.25%, a viability at 2 µM (MCF7 [5]) of 78.2% and an Activity (MCF7 [6]) of 0.8%. For the same molecule, the Activity (MCF7 [7]) was 26.05%, the Activity (MCF7 [8]) was 3.1% and the Activity (MCF7 [9]) was 30.05%. For the same molecule, the viability at 8 µM (MCF7 [10]) was 66.5%, the AUC (Mus musculus [11]) was 724 ng·h/mL and the AUC (Mus musculus [12]) was 1300 ng·h/mL. For the same molecule, the Tmax (Mus musculus [13]) was 6.7 h, the Cmax (Mus musculus [14]) was 188 ng/mL and the CL/F (Mus musculus [15]) was 253 mL/min/kg. It also gave a half-life (Mus musculus [16]) of 414 min.
